From ChEMBL document CHEMBL1138744, “In vitro cytotoxic activities of 2-alkyl-4,6-diheteroalkyl-1,3,5-triazines: new molecules in anticancer research” (J Med Chem, 2004) come the findings set out here.

The IC50 is the concentration that inhibits the measured activity by half. A lower IC50 goes with greater potency. The GI50 is the concentration that inhibits growth by half. Higher therefore signals lower sensitivity of the cells.

Holding throughout (assay type): functional, cell-based
The test system of assay [1] is C6. As to the kind of experiment: Cytotoxic activity of compound towards […] cell line after 72 hr of administration. The settings on record: Rattus norvegicus, C6, 72 h.
Assay [2] has as its system C6. As to the kind of experiment: Cytotoxic activity of compound towards […] cell line after 48 hr of administration. The settings on record: Rattus norvegicus, C6, 48 h.
Assay [3] has as its system L1210. As to the kind of experiment: Cytotoxic activity of compound towards human leukemia L1210 cell line after 48 hr of administration. The settings on record: Mus musculus, L1210, 48 h.
Assay [4] concerns HL-60. As to the kind of experiment: Cytotoxic activity of compound towards human HL60 cell line after 48 hr of administration. The settings on record: HL-60, 48 h.
Assay [5] deals with HL-60. In words: Cytotoxic activity of compound towards human HL60 cell line after 72 hr of administration. The settings on record: HL-60, 72 h.
The subject of assay [6] is L1210. In words: Cytotoxic activity of compound towards human L1210 cell line after 72 hr of administration. The settings on record: Mus musculus, L1210, 72 h.
In a further assay the test system is SR. In words: Cytotoxic activity of compound towards human cancer cell line SR (leukemia). A digest of the protocol: (§1)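 Compounds first passed a one-dose primary assay on three cell lines, then were tested on a 60-line human tumour panel. Dose–response curves gave growth-inhibition values (IG50, μM). For each compound, only the most sensitive of the 60 lines was reported.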

A further assay concerns HCT-116. As to the kind of experiment: Cytotoxic activity of compound towards human cancer cell line HCT116 (colon cancer). A digest of the protocol: as §1
For assay [7], the system named is L1210. As to the kind of experiment: Cytotoxic activity of compound towards […] cell line after 48 hr of administration; NE= No effect.
Assay [8] in a line: Cytotoxic activity of compound towards human L1210 cell line after 72 hr of administration; a is No cytotoxic effect.
Another assay concerns LOX IMVI. In words: Cytotoxic activity of compound towards human cancer cell line LOX IMVI (melanoma). A digest of the protocol: as §1
Assay [9] deals with C6. As to the kind of experiment: Cytotoxic activity of compound towards […] cell line after 72 hr of administration; NE= No effect.
Assay [10] relates to HL-60. As to the kind of experiment: Cytotoxic activity of compound towards human HL60 cell line after 72 hr of administration; NE= No effect.
The subject of assay [11] is L1210. As to the kind of experiment: Cytotoxic activity of compound towards human L1210 cell line after 72 hr of administration; NE= No effect.
The subject of assay [12] is HL-60. As to the kind of experiment: Cytotoxic activity of compound towards human HL60 cell line after 48 hr of administration; NE= No effect.
The next assay has as its system CAKI-1. In words: Cytotoxic activity of compound towards human cancer cell line CAKI-1 (renal cancer). A digest of the protocol:
as §1

The test system of another assay is HOP-62. In words: Cytotoxic activity of compound towards human cancer cell line HOP-62 (lung cancer). The method, boiled down: as §1
In a further assay the test system is OVCAR-4. As to the kind of experiment: Cytotoxic activity of compound towards human cancer cell line OVCAR-4 (ovarian cancer). The method, boiled down:
as §1

For the compound `COc1ccc(Oc2nc(C#CC(C)(C)O)nc(Oc3ccc(OC)cc3)n2)cc1`, the IC50 with C6 [1] is above 10000 µM; in the assay on C6 [2] it was above 10000 µM; in the assay on L1210 [3], 11 µM; with HL-60 [4], 17 µM; in the assay on HL-60 [5], 36.3 µM; with L1210 [6], 14.1 µM. For the same compound, in the assay on SR, it took 0.63 µM to reach half-maximal inhibition (IC50).

As for `COc1nc(C#CC2CCCCC2)nc(OC)n1`, the IC50 in the assay on HCT-116 is 0.4 µM.

In the case of `COc1ccc(Oc2nc(Oc3ccc(OC)cc3)nc(Oc3ccc(OC)cc3)n2)cc1`, the IC50 in the assay on HL-60 [4] turned out to be 70.8 µM; with HL-60 [5], 52.5 µM.

On to `COc1ccc(Nc2nc(C#CC(C)(C)C)nc(Nc3ccc(OC)cc3)n2)cc1`, for which the IC50 was above 10000 µM in the assay on C6 [1]; above 10000 µM in the assay with C6 [2]; “Not Active” in the assay with L1210 [7]; 589 µM in the assay with HL-60 [4]; 575 µM in the assay on HL-60 [5]; “No effect” in assay [8].

Compound `COc1nc(C#CCCCC#N)nc(OC)n1` came in with a GI50 in the assay on LOX IMVI of 2.09 µM.

With `CC(C)(C)C#Cc1nc(N2CCOCC2)nc(N2CCOCC2)n1`, the 50% inhibitory concentration (IC50) in the assay with C6 [2] is 6610 µM; with L1210 [3], 182 µM; in the assay with HL-60 [4], 182 µM; in the assay on HL-60 [5] it was 389 µM; with L1210 [6], 120 µM; in the assay with C6 [9] it was “Not Active”.

For the compound `COc1nc(C#CC(C)(C)O)nc(OC)n1`, the IC50 in the assay on C6 [1] turned out to be 15.1 µM; in the assay on C6 [2] it was 16.2 µM; in the assay on L1210 [3] it was 14.1 µM; with HL-60 [4], 15.8 µM; in the assay with HL-60 [5], 15.1 µM; in the assay with L1210 [6], 12.9 µM.

In the case of `CC(C)(C)C#Cc1nc(N(CCO)CCO)nc(N(CCO)CCO)n1`, the 50% inhibitory concentration (IC50) in the assay with C6 [2] was 3390 µM; in the assay on L1210 [7] it was “Not Active”; in the assay with C6 [9], “Not Active”; in the assay with HL-60 [10], “Not Active”; in the assay on L1210 [11] it was “Not Active”; in the assay on HL-60 [12], “Not Active”.

Regarding `COc1nc(C#CC(C)(C)C)nc(OC)n1`, the half-maximal inhibitory concentration (IC50) with C6 [1] came to 16.6 µM; with C6 [2] it was 16.6 µM; in the assay with L1210 [3], 12 µM; with HL-60 [4] it was 7.08 µM; in the assay on HL-60 [5] it was 7.08 µM; with L1210 [6], 9.12 µM. Half-maximal inhibition in the assay with SR (IC50) was put at 5.25 µM.

With `CC(C)c1nc(N2CCOCC2)nc(N2CCOCC2)n1`, the IC50 with C6 [1] is 490 µM; in the assay on C6 [2], 141 µM; with L1210 [3], 93.3 µM; with HL-60 [4] it was 87.1 µM; with HL-60 [5], 200 µM; in the assay with L1210 [6], 67.6 µM.

`COc1nc(OC)nc(-c2cccc(F)c2)n1`: the half-inhibitory concentration (IC50) in the assay with CAKI-1 was below 0.01 µM.

With `C1CN(c2nc(N3CCOCC3)nc(N3CCOCC3)n2)CCO1`, the IC50 in the assay on C6 [1] came to 288 µM; in the assay on C6 [2], 151 µM; with L1210 [3] it was 151 µM; in the assay with HL-60 [4] it was 129 µM; in the assay on HL-60 [5] it was 100 µM; in the assay with L1210 [6], 110 µM.

For `COc1nc(OC)nc(OC)n1`, the figures for the half-maximal inhibitory concentration (IC50) in the assay with HL-60 [4] and in the assay with HL-60 [5] were 302 µM and 339 µM, respectively.

On to `CCC(O)C#Cc1nc(OC)nc(OC)n1` (stereo not given), for which the half-maximal inhibitory concentration (IC50) in the assay with HOP-62 was 4.9 µM.

For the compound `CC[C@H](C)Cc1nc(N2CCOCC2)nc(N2CCOCC2)n1`, the IC50 in the assay with C6 [1] was determined as 240 µM; in the assay on C6 [2], 575 µM; with L1210 [3], 141 µM; with HL-60 [4], 219 µM; with HL-60 [5], 141 µM; in the assay with L1210 [6], 57.5 µM.

As to `COc1nc(C#CC2(O)CCCCC2)nc(OC)n1`, in the assay on OVCAR-4, the concentration for half-maximal inhibition (IC50) stood at 1.86 µM.
